In ChEMBL document CHEMBL1127500, “Structure-activity studies of benzimidazole-based DNA-cleaving agents. Comparison of benzimidazole, pyrrolobenzimidazole, and tetrahydropyridobenzimidazole analogues” (1994):

Key:
Type in all cases: functional
U-251 = assay: Antitumor activity against U251 cell line; conditions: Homo sapiens
Method in brief: (§1)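 Screened against a panel of up to 60 human cancer cell lines. Read-out is LC50, the drug concentration lethal to 50% of the cells, expressed as log LC50. The mean log LC50 across the screened lines is the centre line of the mean graph. Each line's deviation from that mean is shown as a bar.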

EKVX = assay: Antitumor activity against EKVX cell line; conditions: Homo sapiens
Method in brief: (§2)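 Drugs were screened against a panel of up to 60 human cancer cell lines. The end-point was LC50, the drug concentration lethal to 50% of the cancer cells. Values were expressed as log LC50 and plotted as mean graphs centred on the log of the panel-mean LC50. Bars to the right mark lines with lower log LC50 than the mean.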

HT-29 = assay: Antitumor activity against HT 29 cell line; conditions: Homo sapiens, read-out: Log LC50 (the source's name) (converted); method in brief: as §2
OVCAR-5 = assay: Antitumor activity against OVCAR-5 cell line; conditions: Homo sapiens; method in brief: as §2
[1] = Mean log10 LC50 was determined; method in brief: as §1
ACHN = assay: Antitumor activity against Renal cancer ACHN cell line; conditions: Homo sapiens, read-out: Log LC50 (the source's name) (converted); method in brief: as §2
M19-MEL = assay: Antitumor activity against M 19-MEL cell line; conditions: Homo sapiens; method in brief: as §2
CCRF-CEM = assay: Antitumor activity against CCRF-CEM leukemia cell line; conditions: Homo sapiens, read-out: Log LC50 (the source's name) (converted); method in brief: as §2
TK-10 = assay: Antitumor activity against Renal cancer TK-10 cell line; conditions: Homo sapiens; method in brief: as §2
SF-539 = assay: Antitumor activity against SF-539 cell line; conditions: Homo sapiens; method in brief: as §2
SW-620 = assay: Antitumor activity against SW-620 cell line; conditions: Homo sapiens; method in brief: as §1
M14 = assay: Antitumor activity against M 14 cell line; conditions: Homo sapiens; method in brief: as §2
LOX IMVI = assay: Antitumor activity against LOX IMVI cell line; conditions: Homo sapiens; method in brief: as §2
786-0 = assay: Antitumor activity against Renal cancer 786-O cell line; conditions: Homo sapiens; method in brief: as §2
NCI-H226 = assay: Antitumor activity against NCI-H226 cell line; conditions: Homo sapiens; method in brief: as §2
HOP-62 = assay: Antitumor activity against HOP-62 cell line; conditions: Homo sapiens; method in brief: as §2
A549 = assay: Antitumor activity against A549/ATCC cell line; conditions: Homo sapiens; method in brief: as §2
RXF 393 = assay: Antitumor activity against Renal cancer RXF-393 cell line; conditions: Homo sapiens; method in brief: as §2
Malme-3M = assay: Antitumor activity against MALME-3M cell line; conditions: Homo sapiens; method in brief: as §2
IGROV-1 = assay: Antitumor activity against IGROVI cell line; conditions: Homo sapiens; method in brief: as §2
KM-20L2 = assay: Antitumor activity against KM 20L2 cell line; conditions: Homo sapiens; method in brief: as §2
HCC 2998 = assay: Antitumor activity against HCC2998 cell line; conditions: Homo sapiens, read-out: Log LC50 (the source's name) (converted); method in brief: as §2
SNB- = assay: Antitumor activity against SNB-71 cell line; conditions: Homo sapiens, read-out: Log LC50 (the source's name) (converted); method in brief: as §1
OVCAR-8 = assay: Antitumor activity against OVCAR-8 cell line; conditions: Homo sapiens, read-out: Log LC50 (the source's name) (converted); method in brief: as §2
SK-MEL-28 = assay: Antitumor activity against SK-MEL-28 cell line; conditions: Homo sapiens; method in brief: as §1
RPMI-8226 = assay: Antitumor activity against RPMI-8226 leukemia cell line; conditions: Homo sapiens, read-out: Log LC50 (the source's name) (converted); method in brief: as §2
SN12C = assay: Antitumor activity against Renal cancer SN 12C cell line; conditions: Homo sapiens; method in brief: as §2
MOLT-4 = assay: Antitumor activity against MOLT-4 leukemia cell line; conditions: Homo sapiens; method in brief: as §2
K562 = assay: Antitumor activity against K-562 leukemia cell line; conditions: Homo sapiens, read-out: Log LC50 (the source's name) (converted); method in brief: as §2
SK-MEL-5 = assay: Antitumor activity against SK-MEL-5 cell line; conditions: Homo sapiens; method in brief: as §1
DMS-114 = assay: Antitumor activity against DMS 114 cell line; conditions: Homo sapiens; method in brief: as §2
DLD-1 = assay: Antitumor activity against DLD-1 cell line; conditions: Homo sapiens; method in brief: as §2
HCT-15 = assay: Antitumor activity against HCT-15 cell line; conditions: Homo sapiens, read-out: Log LC50 (the source's name) (converted); method in brief: as §2
UO-31 = assay: Antitumor activity against Renal cancer UO-31 cell line; conditions: Homo sapiens; method in brief: as §2
UACC-257 = assay: Antitumor activity against UACC-257 cell line; conditions: Homo sapiens; method in brief: as §1
NCI-H522 = assay: Antitumor activity against NCI-H522 cell line; conditions: Homo sapiens; method in brief: as §2
KM12 = assay: Antitumor activity against KM 12 cell line; conditions: Homo sapiens, read-out: Log LC50 (the source's name) (converted); method in brief: as §2
SF-295 = assay: Antitumor activity against SF-295 cell line; conditions: Homo sapiens, read-out: Log LC50 (the source's name) (converted); method in brief: as §2
XF498 = assay: Antitumor activity against XF 498 cell line; conditions: Homo sapiens, read-out: Log LC50 (the source's name) (converted); method in brief: as §1
SK-OV-3 = assay: Antitumor activity against SK-OV-3 cell line; conditions: Homo sapiens, read-out: Log LC50 (the source's name) (converted); method in brief: as §1
HOP-18 = assay: Antitumor activity against HOP-18 cell line; conditions: Homo sapiens, read-out: Log LC50 (the source's name) (converted); method in brief: as §2
SF-268 = assay: Antitumor activity against SF-268 cell line; conditions: Homo sapiens; method in brief: as §2
CAKI-1 = assay: Antitumor activity against Renal cancer CAKI-1 cell line; conditions: Homo sapiens, read-out: Log LC50 (the source's name) (converted); method in brief: as §2
OVCAR-3 = assay: Antitumor activity against OVCAR-3 cell line; conditions: Homo sapiens; method in brief: as §2
LXFL 529 = assay: Antitumor activity against […] cell line; conditions: Homo sapiens; method in brief: as §2
HOP-92 = assay: Antitumor activity against HOP-92 cell line; conditions: Homo sapiens, read-out: Log LC50 (the source's name) (converted); method in brief: as §2
NCI-H322M = assay: Antitumor activity against NCI-H322M cell line; conditions: Homo sapiens, read-out: Log LC50 (the source's name) (converted); method in brief: as §2
SNB-19 = assay: Antitumor activity against SNB-19 cell line; conditions: Homo sapiens; method in brief: as §1
SNB-75 = assay: Antitumor activity against SNB-75 cell line; conditions: Homo sapiens; method in brief: as §1
SK-MEL-2 = assay: Antitumor activity against SK-MEL-2 cell line; conditions: Homo sapiens, read-out: Log LC50 (the source's name) (converted); method in brief: as §2
OVCAR-4 = assay: Antitumor activity against OVCAR-4 cell line; conditions: Homo sapiens; method in brief: as §2

Compound: CC(=O)OC1CCn2c1nc1c2C(=O)C(N2CC2)=C(C)C1=O (stereo unspecified)
- LC50 (U-251): 3090 nM
- LC50 (EKVX): 832 nM
- CC50 (HT-29): 5370 nM
- LC50 (OVCAR-5): 3390 nM
- Mean log LC50 [1]: -5.68
- CC50 (ACHN): 2340 nM
- LC50 (M19-MEL): > 100000 nM
- CC50 (CCRF-CEM): > 100000 nM
- LC50 (TK-10): 2880 nM
- LC50 (concentration lethal to 50% of cells) (SF-539): 631 nM
- LC50 (SW-620): 4270 nM
- LC50 (M14): 324 nM
- LC50 (LOX IMVI): 66.1 nM
- LC50 (786-0): 347 nM
- LC50 (NCI-H226): 955 nM
- LC50 (HOP-62): 219 nM
- LC50 (A549): 7760 nM
- LC50 (RXF 393): 51.3 nM
- LC50 (Malme-3M): 589 nM
- LC50 (IGROV-1): 8130 nM
- LC50 (concentration lethal to 50% of cells) (KM-20L2): 4370 nM
- CC50 (HCC 2998): 372 nM
- CC50 (SNB-): 6460 nM
- CC50 (OVCAR-8): 1000 nM
- LC50 (SK-MEL-28): 603 nM
- CC50 (RPMI-8226): > 100000 nM
- LC50 (SN12C): 617 nM
- LC50 (MOLT-4): > 100000 nM
- CC50 (K562): > 100000 nM
- LC50 (SK-MEL-5): 224 nM
- LC50 (DMS-114): > 100000 nM
- LC50 (DLD-1): 53700 nM
- CC50 (HCT-15): 3090 nM
- LC50 (concentration lethal to 50% of cancer cells) (UO-31): 145 nM
- LC50 (UACC-257): 2040 nM
- LC50 (NCI-H522): 100 nM
- CC50 (KM12): 1070 nM
- CC50 (SF-295): 2000 nM
- CC50 (XF498): 126 nM
- CC50 (SK-OV-3): 2950 nM
- CC50 (HOP-18): 3160 nM
- LC50 (SF-268): 5620 nM
- CC50 (CAKI-1): 6460 nM
- LC50 (OVCAR-3): 3390 nM
- LC50 (LXFL 529): 525 nM
- CC50 (HOP-92): 11200 nM
- CC50 (NCI-H322M): 2690 nM
- LC50 (SNB-19): 2570 nM
- LC50 (SNB-75): 603 nM
- CC50 (SK-MEL-2): 479 nM
- LC50 (OVCAR-4): 380 nM
